Values belong to the compound of their own block, whether it stands above or below them. Active and inactive are the calls of the source. The rule behind the calls is not given here.
Key:
[1] = tested on: Mus musculus; experiment: Antidepressant activity in CD1 mouse assessed as decrease in immobility time at 1.25 mg/kg, sc measured after 15 mins by forced swim test relative to vehicle-treated control; type: functional, organism-based; design: dose 1.25 mg/kg
[2] = tested on: Mus musculus; experiment: Antidepressant activity in CD1 mouse assessed as decrease in immobility time at 0.1 mg/kg, sc measured after 15 mins by forced swim test relative to vehicle-treated control; type: functional, organism-based; design: dose 0.1 mg/kg
Procedure, shortened: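 Mouse forced swim test scoring immobility time. The 5-HT1A-R antagonist was given alone at 0.1 mg/kg sc. Groups were compared with vehicle-treated mice, with 7–8 animals per group, and data are shown as means ± SEM.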

[3] = target: T1, 5-hydroxytryptamine receptor 1A (Homo sapiens, UniProt P08908); experiment: Displacement of [3H]8-OH-DPAT from human 5HT1A receptor expressed in HeLa cells after 30 mins; type: cell-based
T1 sequence (P08908 whole entry): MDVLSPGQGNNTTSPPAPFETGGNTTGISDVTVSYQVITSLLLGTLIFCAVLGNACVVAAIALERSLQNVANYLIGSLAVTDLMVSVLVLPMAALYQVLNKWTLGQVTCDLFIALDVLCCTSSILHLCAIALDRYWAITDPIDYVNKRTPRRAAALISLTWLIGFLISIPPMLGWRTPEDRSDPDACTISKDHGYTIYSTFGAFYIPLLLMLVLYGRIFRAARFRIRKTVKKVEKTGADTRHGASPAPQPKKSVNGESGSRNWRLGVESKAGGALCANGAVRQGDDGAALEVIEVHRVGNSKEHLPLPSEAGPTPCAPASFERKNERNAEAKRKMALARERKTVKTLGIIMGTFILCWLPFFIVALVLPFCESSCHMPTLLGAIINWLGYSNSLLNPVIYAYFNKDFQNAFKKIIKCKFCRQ
Procedure, shortened: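 pKi is derived from displacement of [3H]-8-OH-DPAT binding at human cloned 5-HT1A receptor. Values are means ± SEMs of 3–6 separate experiments.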

[4] = tested on: Mus musculus; experiment: Antidepressant activity in CD1 mouse assessed as decrease in immobility time at 0.2 mg/kg, ip after 15 mins by forced swim test relative to vehicle-treated control; type: functional, organism-based; design: dose 0.2 mg/kg
Procedure, shortened: (§1)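 Mouse forced swimming test with immobility time as the read-out. Single ip doses were 0.012, 0.025, 0.05, 0.2 or 0.5 mg/kg, with fluoxetine 20 mg/kg ip as reference. Results are compared against vehicle-treated mice and given as means ± SEMs of 8–9 animals.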

[5] = target: T2, Alpha-2C adrenergic receptor (Homo sapiens) (UniProt P18825); experiment: Agonist activity at human alpha2C adrenoceptor expressed in CHO cells assessed as extracellular acidification measured after 4 mins by cytosensor microphysiometric analysis relative to control; type: functional, cell-based
T2 sequence (whole entry): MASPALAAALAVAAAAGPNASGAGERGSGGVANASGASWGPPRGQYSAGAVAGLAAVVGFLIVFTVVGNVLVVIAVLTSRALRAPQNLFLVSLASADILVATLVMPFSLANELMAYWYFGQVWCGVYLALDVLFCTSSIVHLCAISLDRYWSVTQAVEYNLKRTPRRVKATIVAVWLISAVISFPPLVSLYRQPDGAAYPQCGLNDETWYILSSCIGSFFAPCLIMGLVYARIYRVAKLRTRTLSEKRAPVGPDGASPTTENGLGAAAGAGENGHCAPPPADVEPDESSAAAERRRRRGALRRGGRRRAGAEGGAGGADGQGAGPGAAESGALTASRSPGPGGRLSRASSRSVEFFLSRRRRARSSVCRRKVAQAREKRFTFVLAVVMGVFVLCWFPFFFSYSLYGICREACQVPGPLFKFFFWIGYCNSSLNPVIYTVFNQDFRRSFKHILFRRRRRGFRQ
Procedure, shortened: (§2)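 Binding and functional assays run on CHO cells expressing recombinant human α2-AR subtypes. Functional read-outs are agonist potency (pEC50) with intrinsic activity (ia), or antagonist pKb. Affinity is reported as pKi. Values are means ± SEMs of 3–6 separate experiments.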

[6] = target: T3, Alpha-2B adrenergic receptor (Homo sapiens) (UniProt P18089); settings: CHO
T3 sequence (whole entry): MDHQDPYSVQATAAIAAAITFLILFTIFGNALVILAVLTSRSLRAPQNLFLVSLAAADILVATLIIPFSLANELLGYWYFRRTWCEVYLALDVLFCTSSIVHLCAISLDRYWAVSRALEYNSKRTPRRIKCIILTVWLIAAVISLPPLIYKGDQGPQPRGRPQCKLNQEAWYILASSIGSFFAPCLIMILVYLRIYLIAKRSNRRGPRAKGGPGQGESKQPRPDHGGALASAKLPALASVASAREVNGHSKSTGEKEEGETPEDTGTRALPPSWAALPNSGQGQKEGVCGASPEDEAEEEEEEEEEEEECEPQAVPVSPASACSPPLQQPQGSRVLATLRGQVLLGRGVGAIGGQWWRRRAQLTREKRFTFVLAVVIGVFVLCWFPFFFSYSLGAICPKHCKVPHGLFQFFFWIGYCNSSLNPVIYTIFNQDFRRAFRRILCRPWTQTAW

[7] = tested on: Mus musculus; experiment: Antidepressant activity in CD1 mouse assessed as decrease in immobility time at 0.012 mg/kg, ip after 15 mins by forced swim test relative to vehicle-treated control; type: functional, organism-based; design: dose 0.012 mg/kg; procedure, shortened: as §1
[8] = target: T4, 5-hydroxytryptamine receptor 1A (Homo sapiens) (UniProt P08908); settings: HeLa
T4 sequence (whole entry): T1 sequence (P08908 whole entry)

[9] = tested on: Mus musculus; experiment: Antidepressant activity in CD1 mouse assessed as decrease in immobility time at 0.025 mg/kg, ip after 15 mins by forced swim test relative to vehicle-treated control; type: functional, organism-based; design: dose 0.025 mg/kg; procedure, shortened: as §1
[10] = target: T5, Alpha-2A adrenergic receptor (Homo sapiens) (UniProt P08913); settings: CHO
T5 sequence (whole entry): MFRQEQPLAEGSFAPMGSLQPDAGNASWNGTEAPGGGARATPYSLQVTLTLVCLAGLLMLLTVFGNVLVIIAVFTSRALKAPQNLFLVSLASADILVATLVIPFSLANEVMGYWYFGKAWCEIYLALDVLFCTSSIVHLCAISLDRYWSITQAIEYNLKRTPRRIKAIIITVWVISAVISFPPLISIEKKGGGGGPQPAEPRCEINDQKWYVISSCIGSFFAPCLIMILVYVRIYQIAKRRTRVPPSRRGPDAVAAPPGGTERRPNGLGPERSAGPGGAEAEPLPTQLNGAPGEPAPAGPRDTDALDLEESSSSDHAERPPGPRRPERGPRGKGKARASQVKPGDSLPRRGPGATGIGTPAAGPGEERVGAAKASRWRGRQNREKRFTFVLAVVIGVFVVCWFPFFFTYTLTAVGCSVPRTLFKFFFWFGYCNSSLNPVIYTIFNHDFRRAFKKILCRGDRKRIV

[11] = tested on: Mus musculus; experiment: Antidepressant activity in CD1 mouse assessed as decrease in immobility time at 0.5 mg/kg, ip after 15 mins by forced swim test relative to vehicle-treated control; type: functional, organism-based; design: dose 0.5 mg/kg; procedure, shortened: as §1
[12] = tested on: Mus musculus; experiment: Antidepressant activity in CD1 mouse assessed as decrease in immobility time at 0.05 mg/kg, ip after 15 mins by forced swim test relative to vehicle-treated control; type: functional, organism-based; design: dose 0.05 mg/kg; procedure, shortened: as §1
[13] = tested on: Mus musculus; experiment: Effect on morphine-dependence in CD1 mouse assessed as decrease in naloxone-precipitated forepaw tremors at 0.025 mg/kg, ip administered chronically 15 mins prior to each morphine challenge relative to vehicle-treated control; type: functional, organism-based; design: dose 0.025 mg/kg
Procedure, shortened: (§3)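 Acquisition of morphine dependence in mice, tested with repeated ip dosing (racemate 0.05 mg/kg, enantiomers 0.025 mg/kg). Withdrawal was precipitated by naloxone. Scored signs were jumping frequency and somatic signs (rearing, forepaw tremors, teeth chatter). Groups were compared with vehicle and with the morphine group.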

[14] = tested on: Mus musculus; experiment: Effect on morphine-dependence in CD1 mouse assessed as decrease in naloxone-precipitated rearing at 0.025 mg/kg, ip administered chronically 15 mins prior to each morphine challenge relative to vehicle-treated control; type: functional, organism-based; design: dose 0.025 mg/kg; procedure, shortened: as §3
[15] = target: T6, Alpha-2A adrenergic receptor (Homo sapiens, UniProt P08913); experiment: Displacement of [3H]RX821002 from human alpha2A adrenoceptor expressed in CHO cells after 30 mins by scintillation counting; type: cell-based; procedure, shortened: as §2
T6 sequence (P08913 whole entry): T5 sequence (whole entry)

[16] = tested on: Mus musculus; experiment: Antidepressant activity in CD1 mouse assessed as decrease in immobility time at 0.025 mg/kg, ip administered 15 mins prior to coadministration with yohimbine measured after 15 mins by forced swim test relative to vehicle-treated control; type: functional, organism-based; design: dose 0.025 mg/kg
Procedure, shortened: (§4)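 Forced swimming test in mice using 0.025 mg/kg ip test dose. It was combined with the 5-HT1A antagonist WAY 100635 (0.1 mg/kg, sc) or with the α2 antagonist yohimbine (1.250 mg/kg, ip). Each antagonist was also given alone. Immobility time is the read-out, given as means ± SEMs of 7–8 animals.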

[17] = tested on: Mus musculus; experiment: Effect on morphine-dependence in CD1 mouse assessed as decrease in naloxone-precipitated forepaw tremors at 0.025 mg/kg, ip administered acutely 15 mins prior to naloxone challenge relative to vehicle-treated control; type: functional, organism-based; design: dose 0.025 mg/kg
Procedure, shortened: as §3, with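 “Expression” for “Acquisition”, “a single acute” for “repeated”, “dose” for “dosing”, “naloxone in control and morphine-treated mice.” for “naloxone.”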

[18] = target: T7, Alpha-2B adrenergic receptor (Homo sapiens, UniProt P18089); experiment: Agonist activity at human alpha2B adrenoceptor expressed in CHO cells assessed as extracellular acidification measured after 4 mins by cytosensor microphysiometric analysis
T7 sequence (P18089 whole entry): T3 sequence (whole entry)

[19] = tested on: Mus musculus; experiment: Effect on morphine-dependence in CD1 mouse assessed as decrease in naloxone-precipitated jumping at 0.025 mg/kg, ip administered acutely 15 mins prior to naloxone challenge relative to vehicle-treated control; type: functional, organism-based; design: dose 0.025 mg/kg
Procedure, shortened: as §3, with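 “Expression” for “Acquisition”, “a single acute” for “repeated”, “dose” for “dosing”, “naloxone in control and morphine-treated mice.” for “naloxone.”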

[20] = tested on: Mus musculus; experiment: Effect on morphine-dependence in CD1 mouse assessed as decrease in naloxone-precipitated teeth chatter at 0.025 mg/kg, ip administered acutely 15 mins prior to naloxone challenge relative to vehicle-treated control; type: functional, organism-based; design: dose 0.025 mg/kg
Procedure, shortened: as §3, with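 “Expression” for “Acquisition”, “a single acute” for “repeated”, “dose” for “dosing”, “naloxone in control and morphine-treated mice.” for “naloxone.”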

[21] = target: T8, Alpha-2C adrenergic receptor (Homo sapiens, UniProt P18825); experiment: Displacement of [3H]RX821002 from human alpha2C adrenoceptor expressed in CHO cells after 30 mins by scintillation counting; type: cell-based; procedure, shortened: as §2
T8 sequence (P18825 whole entry): T2 sequence (whole entry)

[22] = target: T8, Alpha-2C adrenergic receptor; experiment: Agonist activity at human alpha2C adrenoceptor expressed in CHO cells assessed as extracellular acidification measured after 4 mins by cytosensor microphysiometric analysis; type: functional, cell-based; procedure, shortened: as §2
[23] = target: T7, Alpha-2B adrenergic receptor; experiment: Displacement of [3H]RX821002 from human alpha2B adrenoceptor expressed in CHO cells after 30 mins by scintillation counting; type: cell-based; procedure, shortened: as §2
[24] = tested on: Mus musculus; experiment: Effect on morphine-dependence in CD1 mouse assessed as decrease in naloxone-precipitated teeth chatter at 0.025 mg/kg, ip administered chronically 15 mins prior to each morphine challenge relative to vehicle-treated control; type: functional, organism-based; design: dose 0.025 mg/kg; procedure, shortened: as §3
[25] = tested on: Mus musculus; experiment: Effect on morphine-dependence in CD1 mouse assessed as decrease in naloxone-precipitated jumping at 0.025 mg/kg, ip administered chronically 15 mins prior to each morphine challenge relative to vehicle-treated control; type: functional, organism-based; design: dose 0.025 mg/kg; procedure, shortened: as §3
[26] = tested on: Mus musculus; experiment: Effect on morphine-dependence in CD1 mouse assessed as decrease in naloxone-precipitated rearing at 0.025 mg/kg, ip administered acutely 15 mins prior to naloxone challenge relative to vehicle-treated control; type: functional, organism-based; design: dose 0.025 mg/kg
Procedure, shortened: as §3, with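 “Expression” for “Acquisition”, “a single acute” for “repeated”, “dose” for “dosing”, “naloxone in control and morphine-treated mice.” for “naloxone.”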

[27] = tested on: Mus musculus; experiment: Antidepressant activity in CD1 mouse assessed as decrease in immobility time at 0.025 mg/kg, ip administered 30 mins prior to coadministration with WAY100635 measured after 15 mins by forced swim test relative to vehicle-treated control; type: functional, organism-based; design: dose 0.025 mg/kg; procedure, shortened: as §4

Compound: COC(=O)[C@@H]1[C@H]2C[C@H]3c4[nH]c5ccccc5c4CCN3C[C@@H]2CC[C@@H]1O
Activity [1]: inactive
Activity [2]: inactive

Ki [3]: 3240 nM
Compound: Clc1cccc(Cl)c1N=C1NCCN1 [CLONIDINE]

Compound: C=CCc1ccccc1OC(C)C1=NCCN1 (racemic) [ALLYPHENYLINE]
Activity [4]: Active
Intrinsic activity [5]: 0.9
pEC50 [6]: inactive
Activity [7]: inactive
pD2 [8]: 6.86
Activity [9]: Active
pKb [10]: 7.4
Activity [11]: inactive
Ki [3]: 28.2 nM
Activity [12]: Active

Compound: C[C@@H](Oc1ccccc1CC1CC1)C1=NCCN1
Intrinsic activity [5]: 0.75
Activity [13]: Active
Activity [14]: Active
Ki [15]: 44.7 nM
Activity [16]: inactive
Activity [17]: Active
EC50 [18]: 3.98 µM
Activity [19]: Active
Activity [20]: Active
Ki [21]: 234 nM
EC50 [22]: 316 nM
Ki [23]: 339 nM
Activity [24]: Active
Activity [25]: Active
Ki [3]: 39.8 nM
Activity [26]: Active
Activity [27]: inactive

— ChEMBL document CHEMBL2086372 (ACS Med Chem Lett, 2012)
